Measured values from ChEMBL document CHEMBL4689842, “EUbOPEN Chemogenomics Library wave 1” (2021).

System: HEK-293T
Assay: Multiplex assay against HEK293T;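 as to Population Tubulin-Different-Phenotype (%): share of the cells with healthy nuclei that show this phenotype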
Assay type: toxicity, cell-based
Conditions: human
How it was run: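 Values for tubulin, mitochondrial-mass and membrane-permeability phenotypes are per cents of cells with healthy nuclei. These cells were identified by CellPathfinder machine-learning gating of live cells that had been stained at seeding with Hoechst33342, BioTracker Green Microtubule Cytoskeleton Dye, MitoTracker Red and Annexin V Alexa Fluor 680 and imaged on a CQ1 microscope at 37°C and 5% CO2 after compound addition. The gating first set Hoechst high-intensity objects apart from normal cells, then split normal cells into healthy, pyknosed or fragmented nuclei, and pyknosed cells into mitotic or apoptotic.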

[1] = 12 h, 1 µM, compound concentration 1 uM, replicate 1
[2] = 12 h, 1 µM, compound concentration 1 uM, replicate 2
[3] = 12 h, 10 µM, compound concentration 10 uM, replicate 1
[4] = 12 h, 10 µM, compound concentration 10 uM, replicate 2
[5] = 24 h, 1 µM, compound concentration 1 uM, replicate 1
[6] = 24 h, 1 µM, compound concentration 1 uM, replicate 2
[7] = 24 h, 10 µM, compound concentration 10 uM, replicate 1
[8] = 24 h, 10 µM, compound concentration 10 uM, replicate 2
[9] = 48 h, 1 µM, compound concentration 1 uM, replicate 1
[10] = 48 h, 1 µM, compound concentration 1 uM, replicate 2
[11] = 48 h, 10 µM, compound concentration 10 uM, replicate 1
[12] = 48 h, 10 µM, compound concentration 10 uM, replicate 2

With `OC1(c2ccc(Cl)cc2)CCN(Cc2c[nH]c3ccccc23)CC1` the “Population Apoptotic (%)” value [1] was 51%, the “Population Fragmented Nuclei (%)” value [1] was 20% and the “Population Healthy Nuclei (%)” value [1] was 14%. For the same molecule, the “Population Hoechst High Intensity Objects (%)” value [1] was 15%, the “Population Membrane Permeable-Phenotype (%)” value [1] was 4% and the “Population Mitochondria Different-Phenotype (%)” value [1] was 63%. The “Population Mitotic Cells (%)” value [1] was 48%, the “Population Normal (%)” value [1] was 84% and the “Population Pyknosed Nuclei (%)” value [1] was 65%. For the same molecule, the “Population Tubulin-Different-Phenotype (%)” value [1] was 45%, the “Total Cell Count” value [1] was 177 and the “Population Apoptotic (%)” value [2] was 18%. For the same molecule, the “Population Fragmented Nuclei (%)” value [2] was 6%, the “Population Healthy Nuclei (%)” value [2] was 29% and the “Population Hoechst High Intensity Objects (%)” value [2] was 6%. The “Population Membrane Permeable-Phenotype (%)” value [2] was 7%, the “Population Mitochondria Different-Phenotype (%)” value [2] was 34% and the “Population Mitotic Cells (%)” value [2] was 81%. For the same molecule, the “Population Normal (%)” value [2] was 93%, the “Population Pyknosed Nuclei (%)” value [2] was 63% and the “Population Tubulin-Different-Phenotype (%)” value [2] was 42%. For the same molecule, the “Total Cell Count” value [2] was 136, the “Population Apoptotic (%)” value [3] was 70% and the “Population Fragmented Nuclei (%)” value [3] was 11%. For the same molecule, the “Population Healthy Nuclei (%)” value [3] was 11%, the “Population Hoechst High Intensity Objects (%)” value [3] was 15% and the “Population Membrane Permeable-Phenotype (%)” value [3] was 7%. The “Population Mitochondria Different-Phenotype (%)” value [3] was 100%, the “Population Mitotic Cells (%)” value [3] was 29% and the “Population Normal (%)” value [3] was 84%. The “Population Pyknosed Nuclei (%)” value [3] was 77%, the “Population Tubulin-Different-Phenotype (%)” value [3] was 92% and the “Total Cell Count” value [3] was 275. The “Population Apoptotic (%)” value [4] was 63%, the “Population Fragmented Nuclei (%)” value [4] was 5% and the “Population Healthy Nuclei (%)” value [4] was 14%. The “Population Hoechst High Intensity Objects (%)” value [4] was 9%, the “Population Membrane Permeable-Phenotype (%)” value [4] was 17% and the “Population Mitochondria Different-Phenotype (%)” value [4] was 89%. For the same molecule, the “Population Mitotic Cells (%)” value [4] was 36%, the “Population Normal (%)” value [4] was 90% and the “Population Pyknosed Nuclei (%)” value [4] was 80%. The “Population Tubulin-Different-Phenotype (%)” value [4] was 86%, the “Total Cell Count” value [4] was 223 and the “Population Apoptotic (%)” value [5] was 50%. The “Population Fragmented Nuclei (%)” value [5] was 22%, the “Population Healthy Nuclei (%)” value [5] was 30% and the “Population Hoechst High Intensity Objects (%)” value [5] was 16%. The “Population Membrane Permeable-Phenotype (%)” value [5] was 3%, the “Population Mitochondria Different-Phenotype (%)” value [5] was 70% and the “Population Mitotic Cells (%)” value [5] was 49%. For the same molecule, the “Population Normal (%)” value [5] was 83%, the “Population Pyknosed Nuclei (%)” value [5] was 46% and the “Population Tubulin-Different-Phenotype (%)” value [5] was 42%. The “Total Cell Count” value [5] was 210, the “Population Apoptotic (%)” value [6] was 27% and the “Population Fragmented Nuclei (%)” value [6] was 6%. For the same molecule, the “Population Healthy Nuclei (%)” value [6] was 52%, the “Population Hoechst High Intensity Objects (%)” value [6] was 5% and the “Population Membrane Permeable-Phenotype (%)” value [6] was 8%. The “Population Mitochondria Different-Phenotype (%)” value [6] was 30%, the “Population Mitotic Cells (%)” value [6] was 72% and the “Population Normal (%)” value [6] was 94%. The “Population Pyknosed Nuclei (%)” value [6] was 40%, the “Population Tubulin-Different-Phenotype (%)” value [6] was 50% and the “Total Cell Count” value [6] was 171. The “Population Apoptotic (%)” value [7] was 76%, the “Population Fragmented Nuclei (%)” value [7] was 14% and the “Population Healthy Nuclei (%)” value [7] was 3%. The “Population Hoechst High Intensity Objects (%)” value [7] was 16%, the “Population Membrane Permeable-Phenotype (%)” value [7] was 0% and the “Population Mitochondria Different-Phenotype (%)” value [7] was 100%. The “Population Mitotic Cells (%)” value [7] was 23%, the “Population Normal (%)” value [7] was 83% and the “Population Pyknosed Nuclei (%)” value [7] was 81%. For the same molecule, the “Population Tubulin-Different-Phenotype (%)” value [7] was 100%, the “Total Cell Count” value [7] was 282 and the “Population Apoptotic (%)” value [8] was 89%. For the same molecule, the “Population Fragmented Nuclei (%)” value [8] was 5%, the “Population Healthy Nuclei (%)” value [8] was 8% and the “Population Hoechst High Intensity Objects (%)” value [8] was 8%. For the same molecule, the “Population Membrane Permeable-Phenotype (%)” value [8] was 15%, the “Population Mitochondria Different-Phenotype (%)” value [8] was 73% and the “Population Mitotic Cells (%)” value [8] was 10%. The “Population Normal (%)” value [8] was 91%, the “Population Pyknosed Nuclei (%)” value [8] was 85% and the “Population Tubulin-Different-Phenotype (%)” value [8] was 84%. The “Total Cell Count” value [8] was 238, the “Population Apoptotic (%)” value [9] was 58% and the “Population Fragmented Nuclei (%)” value [9] was 19%. The “Population Healthy Nuclei (%)” value [9] was 53%, the “Population Hoechst High Intensity Objects (%)” value [9] was 13% and the “Population Mitochondria Different-Phenotype (%)” value [9] was 41%. For the same molecule, the “Population Mitotic Cells (%)” value [9] was 41%, the “Population Normal (%)” value [9] was 86% and the “Population Pyknosed Nuclei (%)” value [9] was 26%. For the same molecule, the “Population Tubulin-Different-Phenotype (%)” value [9] was 31%, the “Total Cell Count” value [9] was 247 and the “Population Apoptotic (%)” value [10] was 7%. For the same molecule, the “Population Fragmented Nuclei (%)” value [10] was 7%, the “Population Healthy Nuclei (%)” value [10] was 70% and the “Population Hoechst High Intensity Objects (%)” value [10] was 2%. The “Population Membrane Permeable-Phenotype (%)” value [10] was 6%, the “Population Mitochondria Different-Phenotype (%)” value [10] was 15% and the “Population Mitotic Cells (%)” value [10] was 92%. The “Population Normal (%)” value [10] was 97%, the “Population Pyknosed Nuclei (%)” value [10] was 22% and the “Population Tubulin-Different-Phenotype (%)” value [10] was 39%. The “Total Cell Count” value [10] was 264, the “Population Apoptotic (%)” value [11] was 71% and the “Population Fragmented Nuclei (%)” value [11] was 22%. The “Population Healthy Nuclei (%)” value [11] was 0%, the “Population Hoechst High Intensity Objects (%)” value [11] was 18% and the “Population Membrane Permeable-Phenotype (%)” value [11] was 0%. The “Population Mitochondria Different-Phenotype (%)” value [11] was 100%, the “Population Mitotic Cells (%)” value [11] was 28% and the “Population Normal (%)” value [11] was 81%. For the same molecule, the “Population Pyknosed Nuclei (%)” value [11] was 77%, the “Population Tubulin-Different-Phenotype (%)” value [11] was 100% and the “Total Cell Count” value [11] was 295. The “Population Apoptotic (%)” value [12] was 89%, the “Population Fragmented Nuclei (%)” value [12] was 19% and the “Population Healthy Nuclei (%)” value [12] was 19%. For the same molecule, the “Population Hoechst High Intensity Objects (%)” value [12] was 4%, the “Population Membrane Permeable-Phenotype (%)” value [12] was 4% and the “Population Mitochondria Different-Phenotype (%)” value [12] was 71%. For the same molecule, the “Population Mitotic Cells (%)” value [12] was 10%, the “Population Normal (%)” value [12] was 95% and the “Population Pyknosed Nuclei (%)” value [12] was 60%. The “Population Tubulin-Different-Phenotype (%)” value [12] was 95% and the “Total Cell Count” value [12] was 224.
